For data set [1], the species on record is Mus musculus. The experiment in a line: Inhibition of amyloid beta (1 to 42)-induced mPTP opening in mouse HT22 cells assessed as reduction in mitochondrial membrane potential loss by measuring green to red fluorescence ratio at 5 uM preincubated for 10 mins followed by amyloid beta (1 to 42) addition measured every 1 hr for 3 hrs by JC1 staining based fluorescence assay relative to control. Format: cell-based. The gist of the method: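 HT-22 cells were seeded at 30,000 per well the day before and loaded with JC-1 (7.5 µM final) in phenol red-free Opti-MEM for 1 h 15 min at 37 °C, then PBS-washed. Compound solution (5 µM in Opti-MEM) was added for 10 min at 37 °C, followed by Aβ1-42 solution (5 µM). Red (ex/em 530/580) and green (485/530) fluorescence were read hourly for 3 h. Green/red ratio change was normalized to vehicle control as 100%.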

Data set [2] deals with ATP synthase. As to the kind of experiment: Inhibition of ATP synthase in mouse HT22 cells assessed as ATP production at 5 uM after 7 hrs by luciferase based assay relative to control. Conditions: read-out: Activity. Further details: scale not given: the % may be the effect or the level left. Format: cell-based. In a few lines:
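HT-22 cells were seeded at 10,000 per well one day before, then given 5 µM compound for 7 h at 37 °C. After PBS washes, cells were lysed in 1% Triton X-100 in TBST. Protein was measured by BCA, and equal lysate amounts were assayed for ATP with a luciferase-based kit. Vehicle control was subtracted and percent inhibition was calculated relative to vehicle control ATP.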

The nature of data set [3]: Cytotoxicity against mouse HT22 cells assessed as cell viability at 5 uM after 24 hrs by MTT assay relative to control. Format: cell-based, HT-22. Conditions: read-out: Activity. The gist of the method:
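HT-22 mouse hippocampal cells were grown in DMEM with 10% FBS and penicillin/streptomycin at 37 °C under 5% CO2, seeded at 5000 per well and exposed to 5 µM compound for 24 h at 37 °C. MTT was added for 2 h, then formazan was dissolved in 10% Triton X-100/isopropanol/0.1 M HCl for 1 h at room temperature. A570 was read and vehicle control OD subtracted to give viability.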
In general terms: Tetrazolium dyes change colour on reduction, which living cells bring about.

For data set [4], the species on record is Mus musculus. As to the kind of experiment: Inhibition of mPTP opening in mouse HT22 cells assessed as protection against amyloid beta (1 to 42)-induced toxicity by measuring cell viability at 5 uM preincubated for 10 mins followed by amyloid beta (1 to 42) addition measured after 24 hrs by MTT assay (reference value: 50 to 70%). It is filed as cell-based. In a few lines: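 HT-22 cells were seeded at 5000 per well the day before. Compound was added as a 10 µM solution for 10 min at 37 °C, then an equal volume of 10 µM Aβ1-42 was added, and cells were incubated 24 h at 37 °C. The table footnote states 5 µM of each. Viability was read by MTT (2 h, acidic Triton/isopropanol solubilization, A570). Protection was scaled to vehicle + Aβ as 0% and vehicle alone as 100%.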

These results are taken from ChEMBL document CHEMBL4138127, “Synthesis and evaluation of new pyridyl/pyrazinyl thiourea derivatives: Neuroprotection against amyloid-β-induced toxicity” (Eur J Med Chem, 2017).

Turning to `CC(C)(C)NC(=S)Nc1ncccc1OCc1cccc(Cl)c1`, the Ratio in data set [1] turned out to be 112%.

With `CC(C)(C)NC(=S)Nc1nccnc1OCc1cccc(F)c1`, in data set [1], the Ratio was 28.1%. Also, the activity at 7 h, 5 µM in data set [2] is 99.7%. Besides, the viability at 24 h, 5 µM in data set [3] stood at 101%. The Activity in data set [4] worked out at 13.2%.

As to `CCNC(=S)Nc1ncccc1OCc1ccccc1`, the Ratio in data set [1] amounted to 66.8%.

Regarding `S=C(Nc1ncccc1OCc1cccc(Cl)c1)Nc1cccc2ccccc12`, the Ratio in data set [1] was 26%. The activity at 7 h, 5 µM in data set [2] is 107%. Further, the viability at 24 h, 5 µM in data set [3] came to 123%. In addition, the Activity in data set [4] is 18.6%.

Consider `S=C(NCc1ccccc1)Nc1ncccc1OCc1ccccc1`, for which the Ratio in data set [1] was 75.3%.

Regarding `S=C(Nc1cccc(Cl)c1)Nc1ncccc1OCc1ccccc1`, in data set [1], the Ratio was found to be 25.3%. Further, the activity at 7 h, 5 µM in data set [2] was 68%.

Take `CCNC(=S)Nc1ncccc1OCc1cccc(F)c1`: in data set [1], the Ratio is 88.7%.

On to `CC(C)(C)NC(=S)Nc1ncccc1OCc1cccc(F)c1`, for which the Ratio in data set [1] was 123%.

`S=C(Nc1cccc(Cl)c1)Nc1nccnc1OCc1ccccc1Cl`: the Ratio in data set [1] amounted to 30.8%. Further, the activity at 7 h, 5 µM in data set [2] was determined as 98%. The viability at 24 h, 5 µM in data set [3] was found to be 114%. Also, the Activity in data set [4] turned out to be 29.6%.

In the case of `Cc1ccc(NC(=S)Nc2ncccc2OCc2cccc(Cl)c2)cc1`, the Ratio in data set [1] turned out to be 26%. Besides, the activity at 7 h, 5 µM in data set [2] is 94.5%. Besides, the viability at 24 h, 5 µM in data set [3] was 96.2%. The Activity in data set [4] amounted to 22.8%.

On to `Cc1ccc(NC(=S)Nc2ncccc2OCc2ccccc2Cl)cc1`, for which the Ratio in data set [1] is 13%. Further, in data set [2], the activity at 7 h, 5 µM was 102%. For the same molecule, the viability at 24 h, 5 µM in data set [3] is 93.5%. Moreover, the Activity in data set [4] came out at 6.6%.

Regarding `Cc1ccc(NC(=S)Nc2ncccc2OCc2ccccc2)cc1`, the Ratio in data set [1] was 23.3%. Besides, in data set [2], the activity at 7 h, 5 µM turned out to be 66%.

For `CC(C)NC(=S)Nc1nccnc1OCc1cccc(F)c1`, the Ratio in data set [1] came to 43.1%.

Regarding `CC(C)NC(=S)Nc1ncccc1OCc1cccc(F)c1`, the Ratio in data set [1] amounted to 86%.

`CC(C)(C)NC(=S)Nc1ncccc1OCc1ccccc1`: the Ratio in data set [1] came to 91%.

On to `Cc1ccc(NC(=S)Nc2nccnc2OCc2cccc(F)c2)cc1`, for which the Ratio in data set [1] came out at 4.6%. For the same molecule, the activity at 7 h, 5 µM in data set [2] stood at 102%. In addition, the viability at 24 h, 5 µM in data set [3] was found to be 96.4%. For the same molecule, the Activity in data set [4] stood at 69.3%.

Take `Fc1cccc(COc2cccnc2NC(=S)Nc2cccc3ccccc23)c1`: in data set [1], the Ratio worked out at 16.7%. For the same molecule, the activity at 7 h, 5 µM in data set [2] came out at 100%. In addition, the viability at 24 h, 5 µM in data set [3] was found to be 102%. The Activity in data set [4] came out at 48.2%.

With `S=C(NCc1ccccc1)Nc1nccnc1OCc1ccccc1Cl`, the Ratio in data set [1] is 5.3%. Moreover, the activity at 7 h, 5 µM in data set [2] is 85.1%. In data set [3], the viability at 24 h, 5 µM was 105%. In addition, the Activity in data set [4] was found to be 3.8%.

For `S=C(Nc1ncccc1OCc1ccccc1)Nc1cccc2ccccc12`, the Ratio in data set [1] was 17.1%. Besides, the activity at 7 h, 5 µM in data set [2] was determined as 65%.

On to `CC(C)NC(=S)Nc1ncccc1OCc1ccccc1Cl`, for which the Ratio in data set [1] amounted to 31.7%. Besides, the activity at 7 h, 5 µM in data set [2] amounted to 93.7%. Moreover, the viability at 24 h, 5 µM in data set [3] was found to be 99.3%. Further, the Activity in data set [4] is -6.7%.

As for `S=C(Nc1cccc(Cl)c1)Nc1ncccc1OCc1ccccc1Cl`, the Ratio in data set [1] came out at 14.2%. Besides, in data set [2], the activity at 7 h, 5 µM was 103%. Also, in data set [3], the viability at 24 h, 5 µM worked out at 116%. In addition, the Activity in data set [4] stood at 22.7%.

For the molecule `CC(C)NC(=S)Nc1ncccc1OCc1ccccc1`, the Ratio in data set [1] is 45.2%.

Turning to `CC(C)NC(=S)Nc1nccnc1OCc1ccccc1Cl`, the Ratio in data set [1] turned out to be 56.3%.

For `CCNC(=S)Nc1ncccc1OCc1ccccc1Cl`, in data set [1], the Ratio was 94.1%.

For the molecule `S=C(Nc1cccc(Cl)c1)Nc1ncccc1OCc1cccc(Cl)c1`, in data set [1], the Ratio stood at 38%. The activity at 7 h, 5 µM in data set [2] turned out to be 104%. Moreover, in data set [3], the viability at 24 h, 5 µM worked out at 98.3%. For the same molecule, the Activity in data set [4] was determined as 51.8%.

On to `NC(=O)CN1CCCC1=O` [PIRACETAM], for which, in data set [2], the activity at 7 h, 5 µM worked out at 88%. The Activity in data set [4] amounted to 29%.

On to `S=C(Nc1ncccc1OCc1ccccc1Cl)Nc1cccc2ccccc12`, for which, in data set [1], the Ratio is 17.5%. In addition, in data set [2], the activity at 7 h, 5 µM was 100%. Moreover, the viability at 24 h, 5 µM in data set [3] was determined as 89.3%. The Activity in data set [4] is 9.5%.
